NR2E3 ag-1 – NR2E3 agonists in two-hybrid cells, primary screen, cell-based, luminescence, CHO-S, Gal4-NCOR/VP16-NR2E3; Photoreceptor-specific nuclear receptor (Homo sapiens), Q9Y5X4; AID 602229, 2012; inhibition of corepressor binding, % at 3.98 µM; luciferase; actives 0.35% (n = 360,000);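 active = inhibition above the mean of all tested compounds plus 3 SD, cut at about 70% in these data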;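 also: higher means lower luciferase signal from less NR2E3 corepressor binding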
PP5 inh – PP5 phosphatase inhibitors, primary screen, biochemical, fluorescence. actives 0.18% (n = 320,000). AID 1987, 2009. Serine/threonine-protein phosphatase 5 (Homo sapiens), P53041. inhibition, % at 6.7 µM. purified PP5c, OMFP substrate fluorescence;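 active = inhibition above the campaign's mean inhibition across all tested compounds plus 3 SD, cut at about 9.5% in these data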
NR2E3 ag-2 – inhibitors of NR2E3-RetCOR corepressor binding, primary screen, NR2E3 agonist project, biochemical, TR-FRET, GST-NR2E3, biotin-RetCOR; Photoreceptor-specific nuclear receptor (Homo sapiens), Q9Y5X4; 1536-well; inhibition of corepressor binding, % at 4.78 µM; actives 0.12% (n = 320,000);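 active = percent inhibition above the cutoff of mean plus 3 SD of all tested compounds, set per screening campaign, cut at about 20% in these data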
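Material – GST-tagged NR2E3 plus biotinylated RetCOR corepressor · Quantity – NR2E3 fusion 1.35 nM · Times – 5 h incubation at 4 °C · Medium – pH 7.5 Tris-based buffer · Technique – TR-FRET, Eu(K)-anti-GST donor, streptavidin-D2 acceptor, ex 340, em 617/671 nm · Benchmarks – high control biotin, low control 0.6% DMSO · Format – 1536-well plates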
PP1 inh – PP1-alpha phosphatase inhibitors, primary screen, counter-screen for PP5 inhibitor project, biochemical, fluorescence, OMFP substrate, single point. Serine/threonine-protein phosphatase PP1-alpha catalytic subunit (Homo sapiens), P62136. purified PP1alpha. inhibition, % at 6.7 µM. actives 0.9% (n = 320,000). AID 2235, 2010;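 active = inhibition above the mean inhibition of all tested compounds plus 3 SD, computed separately for each screening campaign, cut at about 15% in these data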
NR2E3 agonist cf – NR2E3 agonists, confirmation, biochemical, TR-FRET; AID 2379, 2010; shares compounds with NR2E3 ag-2; activation (reported as inhibition), % at 3.98 µM; cell-free NR2E3 corepressor release, 5 h; actives 39% (n = 360); in the data active = activation above about 20%
PPARg-NCOR2 ag – agonists of PPARg-NCOR2 corepressor interaction, counter-screen for NR2E3 agonist project, biochemical, TR-FRET | inhibition, % at 3.98 µM | TR-FRET PPARg-NCOR2 coregulator interaction | AID 504787, 2011 | shares compounds with NR2E3 ag-2 | actives 45% (n = 360); in the data active = inhibition above about 20%
Numbers stand for hits; - = inactive; . = not tested or not shown. Only some compounds are listed: those with a hit (about 1.3% of all), similar ones and a draw of the others.

SMILES	NR2E3 ag-1	PP5 inh	NR2E3 ag-2	PP1 inh	NR2E3 agonist cf	PPARg-NCOR2 ag
CCCN(CC(=O)Nc1ccccc1OC)Cc1c(O)ccc2ccccc12	-	-	-	-	.	.
CCn1ncc(N2CCOCC2)c(Cl)c1=O	-	-	-	-	.	.
CC1Cc2ccccc2N1C(=O)C(C)n1cc(C(F)(F)F)cc(Cl)c1=O (centres undefined)	-	-	-	-	.	.
N#CC1=C2SCN(Cc3ccccc3)CN2C(=O)CC1c1cccs1 (centres undefined)	-	-	22	-	-	-
CCc1cc2cc(C(=O)Nc3ccc(C)cc3)sc2s1	-	-	33	-	20	23
N/C(=N\OC(=O)COc1ccc2ccccc2c1Br)c1cccnc1	.	-	21	-	-	-
Cc1ccc(S(=O)(=O)NC(=O)C2(C)CCN2C(=O)Cc2cccs2)cc1 (centres undefined)	-	.	.	.	.	.
O=C(O)CCCC[C@@H]1SC[C@@H]2NC(=O)N[C@@H]21	-	-	93	-	94	94
COc1ccc(CCC(C)NC(=O)Cc2ccc(OC)c(OC)c2)c(OC)c1 (centres undefined)	-	-	-	-	.	.
CCOC(=O)CCCc1sc(N)nc1-c1[nH]c(=O)[nH]c1C	-	-	48	-	-	-
COc1ccc(C#Cc2cccc(-c3nc(C(=O)NCc4ccc(Oc5ccccc5)cc4)cc4c3[C@@H](CCO)N(S(=O)C(C)(C)C)C4)c2)cc1OC (some centres undefined)	-	.	.	.	.	.
COc1cc(NC(=O)C2(C)CCCN(C(C)C)C2)cc(OC)c1OC (centres undefined)	-	.	.	.	.	.
C#CCNC(=O)C1CCN(c2ccc(S(=O)(=O)N3CCOCC3)cc2Cl)CC1	-	-	-	-	.	.
CCNc1cc2n(c(=O)n1)CCc1cc(OC)c(OC)cc1-2	-	-	-	-	.	.
N#CC1=C(N)SC(N)=C(C#N)C1CCc1ccccc1	-	-	-	-	.	.
COc1ccc(NC(=O)COC(=O)CCc2ccccc2)c(OC)c1	-	-	-	-	.	.
CCOC(=O)CCc1c(C)n[nH]c1C	-	-	-	-	.	.
C#CCOCCOCCOCCNc1nc(N2CCN(C(=O)CCCCCCCCCCNC(=O)[C@@H](CCC(=O)O)n3cc(CCCCCN)nn3)CC2)nc(N2CCN(C(=O)CCCCCCCCCCNC(=O)[C@@H](CCC(=O)O)n3cc(CCCCCN)nn3)CC2)n1	-	-	-	-	.	.
C=CCOc1ccc(/C(O)=C2\C(=O)C(=O)N(CCOC)C2c2cccnc2)cc1 (centres undefined)	-	-	21	-	-	-
O=C(C1=C(O)C(=O)N(CC2CCCO2)C1c1ccc(Cl)cc1Cl)c1ccco1 (centres undefined)	-	-	30	-	24	25
CCCS(=O)(=O)NC(=O)C1(C)CCCN(C(=O)c2cccc(Cl)c2)C1 (centres undefined)	-	.	.	.	.	.
COc1cccc2cc(C(=O)C3=C(O)C(=O)N(CCN4CCOCC4)C3c3cccc(Cl)c3)oc12 (centres undefined)	-	-	28	23	-	-
COc1ccc(C(c2c(C)[nH]n(-c3ccccc3)c2=O)c2c(C)[nH]n(-c3ccccc3)c2=O)cc1OC	-	-	30	-	-	39
Cc1nc(-c2ccc(Br)cc2)ccc1C(=O)O	-	-	25	-	-	-
O=C(O)CCc1nc2cc(C(F)(F)F)ccc2n(Cc2ccccc2)c1=O	-	-	-	-	.	.
SMILES	NR2E3 ag-1	PP5 inh	NR2E3 ag-2	PP1 inh	NR2E3 agonist cf	PPARg-NCOR2 ag
COc1ccc(C(CNC(=O)COc2cccc(C(F)(F)F)c2)N2CCCC2)cc1 (centres undefined)	-	-	32	-	-	-
Cc1ccc(C(=O)C2=C(O)C(=O)N(Cc3ccco3)C2c2cccc(Br)c2)o1 (centres undefined)	-	-	31	22	-	-
Cc1cc(Br)c2nc3c(c(C(=O)O)c2c1)CCCCC3	-	-	48	-	60	60
CCC(=O)N1CCC1(C)C(=O)Nc1ccc2c(c1)OCO2 (centres undefined)	-	.	.	.	.	.
Cc1ccc(C(=O)C2=C(O)C(=O)N(Cc3ccco3)C2c2cccc(Cl)c2)o1 (centres undefined)	-	-	31	25	-	-
CCN(CC)c1ccc(/C=N/NC(=O)Nc2ccccc2)cc1	-	-	-	-	.	.
Cc1nc2ccc(Br)cc2c(-c2ccccc2)c1C(=O)O	-	-	47	-	59	54
